ChEMBL document CHEMBL3525979, “Combined contributions of impaired hepatic CYP2C11 and intestinal breast cancer resistance protein activities and expression to increased oral glibenclamide exposure in rats with streptozotocin-induced diabetes mellitus” (Drug Metab Dispos, 2012)

Assays:
[1] = Drug excretion in bile of insulin treated Sprague-Dawley rat model of streptozotocin-induced diabetes mellitus at 10 mg/kg, po by HPLC method; assay type: ADME, organism-based; parameters: dose 10 mg/kg, route oral; conditions: read-out: Drug excretion
In short: (§1)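 STZ-diabetic (65 mg/kg i.p.), insulin-treated or control rats were dosed with GLB 10 mg/kg orally on day 35 after overnight fast. Urine and feces were collected in metabolic cages at 6-h intervals to 36 h. For bile, the common bile duct was cannulated under pentobarbital and bile collected to 12 h. GLB measured by HPLC-fluorescence and expressed as % of dose.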

Liver microsome [2] = assay: Apparent hepatic clearance in insulin treated streptozotocin-induced diabetes mellitus Sprague-Dawley rat liver microsomes assessed per mg protein at 4 uM after 60 mins; assay type: ADME; conditions: 1 h
In short: (§2)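 Liver microsomes (0.5 mg/mL protein) from control, STZ-diabetic or insulin-treated diabetic rats, 0.01 M phosphate buffer pH 7.4, 4 μM GLB (methanol <1%); 5 min preincubation at 37 °C, started with NADPH regenerating system. Stopped with 1 M HCl at 0, 5, 15, 30, 45, 60 min. GLB depletion measured by HPLC-fluorescence. AUC by linear trapezoid; Clapp = initial dose/AUC0-t; t1/2 = 0.693/terminal slope. Triplicate incubations; 4-5 rats.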

[3] = Drug excretion in normal Sprague-Dawley rat feces at 10 mg/kg, po by HPLC method; assay type: ADME, organism-based; parameters: dose 10 mg/kg, route oral; conditions: faeces, read-out: Drug excretion; in short: as §1
[4] = Half life in streptozotocin-induced diabetes mellitus Sprague-Dawley rat liver microsomes at 4 uM after 60 mins; assay type: ADME; in short: as §2
Liver microsome [5] = assay: Drug metabolism in insulin treated streptozotocin-induced diabetes mellitus Sprague-Dawley rat liver microsomes assessed as compound level at 4 uM after 60 mins (reference value: 2.06 +/- 0.27 ug/ml); assay type: ADME; conditions: 1 h
[6] = Terminal elimination half life in insulin treated Sprague-Dawley rat model of streptozotocin-induced diabetes mellitus at 10 mg/kg, po by HPLC method; assay type: ADME, organism-based; parameters: dose 10 mg/kg, route oral; conditions: in vivo, read-out: beta t1/2 (converted)
In short: (§3)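 Rats given STZ 65 mg/kg i.p. in citrate buffer pH 4.5 (controls got buffer); diabetic if fasting glucose >11.1 mM at day 7; insulin group got protamine zinc insulin 5 U/kg s.c. twice daily for 4 weeks. On day 35, overnight-fasted rats dosed orally with 10 mg/kg in 0.5% CMC-Na; plasma by ethyl acetate extraction, HPLC fluorescence (ex 308/em 360 nm); non-compartmental analysis; n=6-7, mean ± S.D.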

[7] = Drug excretion in urine of Sprague-Dawley rat model of streptozotocin-induced diabetes mellitus at 10 mg/kg, po by HPLC method; assay type: ADME, organism-based; parameters: dose 10 mg/kg, route oral; conditions: read-out: Drug excretion; in short: as §1
[8] = Cmax in normal Sprague-Dawley rat at 10 mg/kg, po by HPLC method; assay type: ADME, organism-based; parameters: dose 10 mg/kg, route oral; conditions: in vivo
In short: (§4)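 Sprague-Dawley rats: diabetes induced by STZ 65 mg/kg i.p. in citrate buffer pH 4.5 (fasting glucose >11.1 mM at day 7). Insulin group received protamine zinc insulin 5 U/kg s.c. twice daily for 4 weeks. On day 35, overnight-fasted rats got GLB 10 mg/kg orally in 0.5% CMC-Na. Plasma GLB measured by HPLC with fluorescence detection (ex 308/em 360 nm). Non-compartmental analysis; n=6-7.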

[9] = Cmax in insulin treated Sprague-Dawley rat model of streptozotocin-induced diabetes mellitus at 10 mg/kg, po by HPLC method; assay type: ADME, organism-based; parameters: dose 10 mg/kg, route oral; conditions: in vivo; in short: as §4
[10] = AUC (0 to 60 mins) in normal Sprague-Dawley rat liver microsomes at 4 uM after 60 mins; assay type: ADME; parameters: time < 1 hr, dose 4 uM; in short: as §2
Jejunum [11] = assay: Drug absorption in streptozotocin-induced diabetes mellitus Sprague-Dawley rat jejunum at 10 ug/ml after 30 mins of in situ single-pass perfusion relative to normal rat; assay type: ADME, tissue-based; conditions: in vivo, 0.5 h
In short: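 In situ single-pass jejunal perfusion in anaesthetized control and STZ-diabetic rats. The segment was preperfused with 0.9% saline at 0.2 mL/min, 37 °C, for 20 min, then perfused with K-H buffer containing GLB 10 μg/mL. Effluent was collected at 15-min intervals after a 30-min steady state. Cumulative absorption was calculated from GLB loss (HPLC); n=5.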

Liver microsome [12] = assay: Drug metabolism in streptozotocin-induced diabetes mellitus Sprague-Dawley rat liver microsomes assessed as compound level at 4 uM after 60 mins (reference value: 2.0 +/- 0.13 ug/ml); assay type: ADME; conditions: 1 h
[13] = Tmax in normal Sprague-Dawley rat at 10 mg/kg, po by HPLC method; assay type: ADME, organism-based; parameters: dose 10 mg/kg, route oral; conditions: in vivo; in short: as §3
[14] = AUC (0 to t) in normal Sprague-Dawley rat at 10 mg/kg, po by HPLC method; assay type: ADME, organism-based; parameters: dose 10 mg/kg, route oral; conditions: plasma; in short: as §4
Jejunum [15] = assay: Drug absorption in normal Sprague-Dawley rat jejunum assessed as 200 uM BCRP inhibitor novobiocin-mediated increase in apparent effective permeability at 10 ug/ml measured at 90 mins of perfusion; assay type: ADME, tissue-based; parameters: scale not given: the % may be the effect or the level left; conditions: 1.5 h
In short: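 Normal rats underwent in situ single-pass jejunal perfusion: saline preperfusion at 0.2 mL/min, 37 °C, for 20 min, then K-H buffer with GLB 10 μg/mL with or without novobiocin 50 or 200 μM. Effluent was collected every 15 min. Peff (cm/min) was calculated from GLB loss and the absorptive area of the segment; n=5.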

[16] = Mean residence time in normal Sprague-Dawley rat at 10 mg/kg, po by HPLC method; assay type: ADME, organism-based; parameters: dose 10 mg/kg, route oral; conditions: in vivo; in short: as §4
[17] = Oral clearance in insulin treated Sprague-Dawley rat model of streptozotocin-induced diabetes mellitus at 10 mg/kg, po by HPLC method; assay type: ADME, organism-based; parameters: dose 10 mg/kg, route oral; conditions: in vivo; in short: as §3
[18] = Terminal elimination half life in normal Sprague-Dawley rat at 10 mg/kg, po by HPLC method; assay type: ADME, organism-based; parameters: dose 10 mg/kg, route oral; conditions: in vivo, read-out: beta t1/2 (converted); in short: as §3
[19] = Oral clearance in normal Sprague-Dawley rat at 10 mg/kg, po by HPLC method; assay type: ADME, organism-based; parameters: dose 10 mg/kg, route oral; conditions: in vivo; in short: as §3
[20] = Terminal elimination half life in Sprague-Dawley rat model of streptozotocin-induced diabetes mellitus at 10 mg/kg, po by HPLC method; assay type: ADME, organism-based; parameters: dose 10 mg/kg, route oral; conditions: in vivo, read-out: beta t1/2 (converted); in short: as §3
[21] = Cmax in Sprague-Dawley rat model of streptozotocin-induced diabetes mellitus at 10 mg/kg, po by HPLC method; assay type: ADME, organism-based; parameters: dose 10 mg/kg, route oral; conditions: in vivo; in short: as §4
[22] = AUC (0 to 60 mins) in insulin treated streptozotocin-induced diabetes mellitus Sprague-Dawley rat liver microsomes at 4 uM after 60 mins; assay type: ADME; parameters: dose 4 uM, time < 1 hr; in short: as §2
[23] = AUC (0 to infinity) in normal Sprague-Dawley rat at 10 mg/kg, po by HPLC method; assay type: ADME, organism-based; parameters: time infinity, dose 10 mg/kg, route oral; conditions: plasma; in short: as §4
[24] = AUC (0 to t) in Sprague-Dawley rat model of streptozotocin-induced diabetes mellitus at 10 mg/kg, po by HPLC method; assay type: ADME, organism-based; parameters: dose 10 mg/kg, route oral; conditions: in vivo; in short: as §4

dose excreted [1]: 0.018%
CLH(app) (Liver microsome [2]): 176 µL/min/mg
dose excreted [3]: 72%
half-life at 4 µM [4]: 0.526 h
Drug uptake (Liver microsome [5]): 0.09 µg/mL
half-life [6]: 8.18 h
dose excreted [7]: 0.023%
Cmax [8]: 350 ng/mL
Cmax [9]: 250 ng/mL
AUC(0-t) at 1 h, 4 µM [10]: 307 ng·h/mL
Drug absorption (Jejunum [11]): 35%
Drug uptake (Liver microsome [12]): 0.52 µg/mL
Tmax [13]: 1.5 h
AUC(0-t) [14]: 2350 ng·h/mL
Activity (Jejunum [15]): 32%
MRT [16]: 7.23 h
CL/F [17]: 66.3 mL/min/kg
half-life [18]: 4.55 h
CL/F [19]: 65.5 mL/min/kg
half-life [20]: 5.11 h
Cmax [21]: 1250 ng/mL
AUC(0-t) at 1 h, 4 µM [22]: 357 ng·h/mL
AUC(0-inf) [23]: 2610 ng·h/mL
AUC(0-t) [24]: 13300 ng·h/mL
Structure (SMILES): COc1ccc(Cl)cc1C(=O)NCCc1ccc(S(=O)(=O)NC(=O)NC2CCCCC2)cc1 [GLYBURIDE]
